Source: ChEMBL document CHEMBL3351764, “Design, synthesis and biological activity of flavonoid derivatives as selective agonists for neuromedin U 2 receptor” (Bioorg Med Chem, 2014)
Calls of active or inactive are those of the source. The rule behind the calls is not given here.

What was measured:
[1] = biological target: T1, Orexin receptor type 2 (Homo sapiens) (UniProt O43614); assay: Agonist activity at human orexin 2 receptor at 100 uM to 5 mM
T1 sequence (whole entry): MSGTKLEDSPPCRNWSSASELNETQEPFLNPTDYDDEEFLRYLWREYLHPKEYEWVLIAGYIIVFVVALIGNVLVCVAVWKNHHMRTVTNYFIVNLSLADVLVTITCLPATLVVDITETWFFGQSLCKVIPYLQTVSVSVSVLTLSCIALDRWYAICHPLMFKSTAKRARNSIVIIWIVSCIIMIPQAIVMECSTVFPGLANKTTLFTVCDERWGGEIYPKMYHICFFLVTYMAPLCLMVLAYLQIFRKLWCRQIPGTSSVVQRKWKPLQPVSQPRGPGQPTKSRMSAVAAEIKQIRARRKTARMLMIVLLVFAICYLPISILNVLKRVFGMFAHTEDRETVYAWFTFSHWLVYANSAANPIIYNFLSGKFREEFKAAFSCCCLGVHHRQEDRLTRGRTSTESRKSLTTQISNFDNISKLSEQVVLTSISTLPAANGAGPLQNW

[2] = biological target: Adenosine receptor A2a (Homo sapiens) (UniProt P29274); assay: Agonist activity at human A2a receptor at 100 uM to 5 mM
Adenosine receptor A2a (Homo sapiens), sequence (P29274 whole entry): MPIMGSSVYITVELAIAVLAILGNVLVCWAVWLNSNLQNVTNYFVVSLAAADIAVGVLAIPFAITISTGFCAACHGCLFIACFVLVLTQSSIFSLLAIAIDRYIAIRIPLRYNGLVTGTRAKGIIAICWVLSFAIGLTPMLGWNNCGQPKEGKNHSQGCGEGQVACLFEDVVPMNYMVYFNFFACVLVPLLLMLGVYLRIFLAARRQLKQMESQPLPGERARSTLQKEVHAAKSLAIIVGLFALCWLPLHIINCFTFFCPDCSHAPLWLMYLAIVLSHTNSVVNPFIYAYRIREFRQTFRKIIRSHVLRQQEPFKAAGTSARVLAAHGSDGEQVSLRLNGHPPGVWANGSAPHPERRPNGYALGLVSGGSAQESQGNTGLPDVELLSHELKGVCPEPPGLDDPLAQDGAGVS

[3] = biological target: Melanocyte-stimulating hormone receptor (Homo sapiens) (UniProt Q01726); assay: Agonist activity at human MC1 receptor at 100 uM to 5 mM
Melanocyte-stimulating hormone receptor (Homo sapiens), sequence (Q01726 whole entry, looked up): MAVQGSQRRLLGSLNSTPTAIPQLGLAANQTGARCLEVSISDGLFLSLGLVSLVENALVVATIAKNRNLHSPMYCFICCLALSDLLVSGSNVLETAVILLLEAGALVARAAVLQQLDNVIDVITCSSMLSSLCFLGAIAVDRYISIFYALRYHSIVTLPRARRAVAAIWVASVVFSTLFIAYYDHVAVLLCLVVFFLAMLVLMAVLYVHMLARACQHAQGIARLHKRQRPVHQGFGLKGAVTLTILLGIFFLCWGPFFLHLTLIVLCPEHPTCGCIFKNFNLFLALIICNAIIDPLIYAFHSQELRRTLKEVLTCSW

[4] = biological target: T2, Neuromedin-U receptor 1 (Homo sapiens) (UniProt Q9HB89); assay: Agonist activity at human NMU1 receptor at 100 uM to 5 mM
T2 sequence (whole entry): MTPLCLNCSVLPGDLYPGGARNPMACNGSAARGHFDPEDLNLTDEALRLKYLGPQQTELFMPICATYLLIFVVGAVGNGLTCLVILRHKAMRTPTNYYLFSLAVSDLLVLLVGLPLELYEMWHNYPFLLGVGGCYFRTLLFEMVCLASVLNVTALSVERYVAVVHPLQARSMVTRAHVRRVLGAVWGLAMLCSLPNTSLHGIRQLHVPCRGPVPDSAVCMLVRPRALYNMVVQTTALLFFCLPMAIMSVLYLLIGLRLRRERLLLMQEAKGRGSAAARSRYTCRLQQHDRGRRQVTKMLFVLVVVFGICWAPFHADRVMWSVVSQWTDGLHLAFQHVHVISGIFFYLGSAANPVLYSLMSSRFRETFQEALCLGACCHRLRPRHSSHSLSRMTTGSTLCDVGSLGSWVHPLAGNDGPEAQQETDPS

[5] = biological target: Melanocyte-stimulating hormone receptor (Mus musculus) (UniProt Q01727); assay: Agonist activity at mouse MC1 receptor at 100 uM to 5 mM
Melanocyte-stimulating hormone receptor (Mus musculus), sequence (Q01727 whole entry, looked up): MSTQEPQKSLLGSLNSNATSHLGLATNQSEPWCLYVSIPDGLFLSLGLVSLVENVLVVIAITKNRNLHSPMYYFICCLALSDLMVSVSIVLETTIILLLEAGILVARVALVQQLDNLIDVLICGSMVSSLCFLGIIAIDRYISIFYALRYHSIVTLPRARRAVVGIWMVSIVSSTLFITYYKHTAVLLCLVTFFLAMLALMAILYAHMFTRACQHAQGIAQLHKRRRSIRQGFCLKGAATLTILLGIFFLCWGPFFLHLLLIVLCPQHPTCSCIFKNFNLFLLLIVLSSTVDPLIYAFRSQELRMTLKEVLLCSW

[6] = biological target: D(1A) dopamine receptor (Homo sapiens) (UniProt P21728); assay: Agonist activity at human D1 receptor at 100 uM to 5 mM
D(1A) dopamine receptor (Homo sapiens), sequence (P21728 whole entry): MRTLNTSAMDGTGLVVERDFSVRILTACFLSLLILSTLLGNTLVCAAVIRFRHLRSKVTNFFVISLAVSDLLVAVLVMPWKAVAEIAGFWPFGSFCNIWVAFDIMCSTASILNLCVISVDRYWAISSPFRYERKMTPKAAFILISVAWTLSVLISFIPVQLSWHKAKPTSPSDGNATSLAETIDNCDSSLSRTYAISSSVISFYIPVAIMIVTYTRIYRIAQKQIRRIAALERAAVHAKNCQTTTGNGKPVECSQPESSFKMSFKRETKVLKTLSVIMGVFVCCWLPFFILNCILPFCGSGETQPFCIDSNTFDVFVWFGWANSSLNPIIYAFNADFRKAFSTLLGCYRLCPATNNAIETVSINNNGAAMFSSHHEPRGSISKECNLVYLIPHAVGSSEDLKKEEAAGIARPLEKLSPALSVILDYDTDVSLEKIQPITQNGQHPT

[7] = biological target: Glucagon receptor (Homo sapiens) (UniProt P47871); assay: Agonist activity at human Glu receptor at 100 uM to 5 mM
Glucagon receptor (Homo sapiens), sequence (P47871 whole entry): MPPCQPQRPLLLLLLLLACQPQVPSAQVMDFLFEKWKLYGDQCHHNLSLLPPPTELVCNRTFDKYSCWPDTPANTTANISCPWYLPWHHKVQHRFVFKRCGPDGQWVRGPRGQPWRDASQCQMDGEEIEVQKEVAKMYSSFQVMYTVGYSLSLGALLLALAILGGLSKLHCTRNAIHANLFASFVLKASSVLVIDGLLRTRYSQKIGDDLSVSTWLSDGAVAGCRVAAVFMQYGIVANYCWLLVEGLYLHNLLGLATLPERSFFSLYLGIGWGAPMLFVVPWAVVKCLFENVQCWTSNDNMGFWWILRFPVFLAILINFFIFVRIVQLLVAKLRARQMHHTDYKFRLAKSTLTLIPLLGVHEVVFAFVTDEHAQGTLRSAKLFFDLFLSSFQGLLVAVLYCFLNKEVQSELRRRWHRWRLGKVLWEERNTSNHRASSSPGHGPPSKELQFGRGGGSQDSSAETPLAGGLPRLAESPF

[8] = biological target: Melanocortin receptor 3 (Mus musculus) (UniProt P33033); assay: Agonist activity at mouse MC3 receptor at 100 uM to 5 mM
Melanocortin receptor 3 (Mus musculus), sequence (P33033 whole entry): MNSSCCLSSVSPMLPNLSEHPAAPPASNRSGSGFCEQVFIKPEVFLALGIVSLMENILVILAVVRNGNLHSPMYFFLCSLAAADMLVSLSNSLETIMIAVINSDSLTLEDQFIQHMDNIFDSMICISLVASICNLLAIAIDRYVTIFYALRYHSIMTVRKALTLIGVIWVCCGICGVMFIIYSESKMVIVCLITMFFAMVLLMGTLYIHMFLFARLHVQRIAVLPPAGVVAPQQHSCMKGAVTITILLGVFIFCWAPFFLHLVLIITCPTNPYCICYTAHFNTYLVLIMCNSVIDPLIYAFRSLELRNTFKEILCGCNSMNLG

[9] = biological target: T3, C5a anaphylatoxin chemotactic receptor 1 (Homo sapiens) (UniProt P21730); assay: Agonist activity at human C5a receptor at 100 uM to 5 mM
T3 sequence (whole entry): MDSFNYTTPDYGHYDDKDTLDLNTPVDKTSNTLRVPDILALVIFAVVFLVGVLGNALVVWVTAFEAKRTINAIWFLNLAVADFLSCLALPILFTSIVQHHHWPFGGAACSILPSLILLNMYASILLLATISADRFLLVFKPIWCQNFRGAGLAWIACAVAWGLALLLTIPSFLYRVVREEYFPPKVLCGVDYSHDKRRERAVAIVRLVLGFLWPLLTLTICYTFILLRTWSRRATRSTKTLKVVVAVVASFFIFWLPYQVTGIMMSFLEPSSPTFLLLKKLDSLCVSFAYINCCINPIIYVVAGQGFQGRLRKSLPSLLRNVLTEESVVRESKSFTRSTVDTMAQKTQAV

Neuromedin-U receptor 2 = Neuromedin-U receptor 2 (Homo sapiens, UniProt Q9GZQ4); assay: Agonist activity at human NMU2R transfected in HEK293 cells after 7 hrs by luciferase reporter gene assay; type: cell-based
Neuromedin-U receptor 2, sequence (Q9GZQ4 whole entry): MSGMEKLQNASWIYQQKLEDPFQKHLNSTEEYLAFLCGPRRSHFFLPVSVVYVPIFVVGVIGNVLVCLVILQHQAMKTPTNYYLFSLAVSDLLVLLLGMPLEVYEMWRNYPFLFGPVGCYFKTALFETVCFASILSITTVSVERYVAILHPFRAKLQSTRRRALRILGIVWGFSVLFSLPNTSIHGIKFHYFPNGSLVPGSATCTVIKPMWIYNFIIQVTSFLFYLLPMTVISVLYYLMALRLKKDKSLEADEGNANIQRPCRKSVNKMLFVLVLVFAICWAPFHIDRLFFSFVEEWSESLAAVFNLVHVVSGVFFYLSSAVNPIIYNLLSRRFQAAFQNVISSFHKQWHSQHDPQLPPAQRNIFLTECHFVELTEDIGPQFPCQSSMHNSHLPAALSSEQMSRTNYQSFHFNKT
Method in brief: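 HEK-293 cells were stably co-transfected with a reporter gene construct and human NMU2R cDNA in pcDNA3.1(+), maintained under G418 selection at 37 °C in 5% CO2, then seeded and incubated overnight. Compounds were added at various concentrations for 7 h at 37 °C, followed by Bright-Glo luciferase read-out. Forskolin and NMU served as positive controls. EC50 was fitted by four-parameter logistic regression; means ± SEM of three independent experiments.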

[10] = biological target: Melanocortin receptor 3 (Homo sapiens) (UniProt P41968); assay: Agonist activity at human MC3 receptor at 100 uM to 5 mM
Melanocortin receptor 3 (Homo sapiens), sequence (P41968 whole entry): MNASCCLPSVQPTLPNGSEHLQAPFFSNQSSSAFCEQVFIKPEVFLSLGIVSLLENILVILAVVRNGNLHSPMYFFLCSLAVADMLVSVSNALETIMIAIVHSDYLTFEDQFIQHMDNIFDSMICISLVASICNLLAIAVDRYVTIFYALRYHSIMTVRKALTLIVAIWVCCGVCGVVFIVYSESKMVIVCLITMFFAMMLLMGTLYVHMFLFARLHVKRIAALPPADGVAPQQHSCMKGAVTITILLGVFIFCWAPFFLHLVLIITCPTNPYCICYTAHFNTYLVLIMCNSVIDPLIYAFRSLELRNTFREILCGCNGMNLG

[11] = biological target: Melanocortin receptor 4 (Homo sapiens) (UniProt P32245); assay: Agonist activity at human MC4 receptor at 100 uM to 5 mM
Melanocortin receptor 4 (Homo sapiens), sequence (P32245 whole entry): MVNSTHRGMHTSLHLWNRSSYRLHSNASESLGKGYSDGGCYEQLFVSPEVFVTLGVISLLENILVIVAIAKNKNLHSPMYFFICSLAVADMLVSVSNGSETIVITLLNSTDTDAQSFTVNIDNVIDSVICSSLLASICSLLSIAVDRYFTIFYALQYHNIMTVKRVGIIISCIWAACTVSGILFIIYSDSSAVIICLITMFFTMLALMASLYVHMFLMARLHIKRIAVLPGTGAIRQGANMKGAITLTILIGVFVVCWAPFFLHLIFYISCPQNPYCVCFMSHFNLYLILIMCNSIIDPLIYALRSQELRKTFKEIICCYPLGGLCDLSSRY

[12] = biological target: T4, Muscarinic acetylcholine receptor M1 (Homo sapiens) (UniProt P11229); assay: Agonist activity at human M1 receptor at 100 uM to 5 mM
T4 sequence (whole entry): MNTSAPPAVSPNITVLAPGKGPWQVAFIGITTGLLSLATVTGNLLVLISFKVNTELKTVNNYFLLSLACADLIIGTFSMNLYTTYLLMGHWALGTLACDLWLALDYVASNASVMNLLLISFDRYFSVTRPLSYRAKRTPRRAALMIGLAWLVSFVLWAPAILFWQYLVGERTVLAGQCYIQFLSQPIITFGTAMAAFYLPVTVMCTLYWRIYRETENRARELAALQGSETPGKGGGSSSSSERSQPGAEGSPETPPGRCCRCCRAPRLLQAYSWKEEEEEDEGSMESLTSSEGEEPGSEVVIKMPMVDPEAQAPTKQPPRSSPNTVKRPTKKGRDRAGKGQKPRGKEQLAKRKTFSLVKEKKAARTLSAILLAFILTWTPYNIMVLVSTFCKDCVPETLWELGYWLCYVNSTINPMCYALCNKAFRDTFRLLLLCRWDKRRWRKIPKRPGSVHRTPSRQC

[13] = biological target: T5, Adenosine receptor A1 (Homo sapiens) (UniProt P30542); assay: Agonist activity at human A1 receptor at 100 uM to 5 mM
T5 sequence (whole entry): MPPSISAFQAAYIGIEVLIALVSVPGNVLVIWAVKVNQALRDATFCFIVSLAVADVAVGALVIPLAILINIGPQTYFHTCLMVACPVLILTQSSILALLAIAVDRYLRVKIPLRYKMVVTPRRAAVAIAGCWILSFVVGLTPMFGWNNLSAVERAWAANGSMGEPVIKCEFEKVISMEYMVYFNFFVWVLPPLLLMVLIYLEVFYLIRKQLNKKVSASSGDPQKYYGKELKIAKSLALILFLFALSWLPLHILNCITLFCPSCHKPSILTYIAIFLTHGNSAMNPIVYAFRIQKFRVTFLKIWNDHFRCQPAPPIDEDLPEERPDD

Activity [1]	Activity [2]	Activity [3]	Activity [4]	Activity [5]	Activity [6]	Activity [7]	Activity [8]	EC50 (Neuromedin-U receptor 2; read-out: EC50) [µM]	Activity [10]	Activity [11]	Activity [12]	Activity [13]	EC50 (Neuromedin-U receptor 2; hek293)	Compound	Activity [9]
inactive	inactive	inactive	inactive	inactive	inactive	inactive	inactive	37.3	inactive	inactive	inactive	inactive		O=c1c(O)c(-c2ccccc2F)oc2ccccc12	inactive
inactive	inactive	inactive	inactive	inactive	inactive	inactive	inactive		inactive	inactive	inactive	inactive	Not Active	CN(C)c1ccc(C2C=Cc3ccccc3O2)cc1 (racemic)	inactive
inactive	inactive	inactive	inactive	inactive	inactive	inactive	inactive		inactive	inactive	inactive	inactive	Not Active	O=c1cc(-c2ccc(O)cc2)oc2ccccc12	inactive
inactive	inactive	inactive	inactive	inactive	inactive	inactive	inactive		inactive	inactive	inactive	inactive	Not Active	O=c1cc(-c2ccccc2F)oc2ccccc12	inactive
inactive	inactive	inactive	inactive	inactive	inactive	inactive	inactive		inactive	inactive	inactive	inactive	Not Active	COc1ccc(-c2oc3ccccc3c(=O)c2O)cc1O	inactive
inactive	inactive	inactive	inactive	inactive	inactive	inactive	inactive		inactive	inactive	inactive	inactive	Not Active	COc1cccc(-c2oc3ccccc3c(=O)c2O)c1	inactive
inactive	inactive	inactive	inactive	inactive	inactive	inactive	inactive		inactive	inactive	inactive	inactive	Not Active	COc1ccc(-c2cc(=O)c3ccccc3o2)cc1O	inactive
inactive	inactive	inactive	inactive	inactive	inactive	inactive	inactive		inactive	inactive	inactive	inactive	Not Active	O=c1c(O)c(-c2cccc(Br)c2)oc2ccccc12	inactive
inactive	inactive	inactive	inactive	inactive	inactive	inactive	inactive		inactive	inactive	inactive	inactive	Not Active	COc1cc(-c2cc(=O)c3ccccc3o2)ccc1O	inactive
inactive	inactive	inactive	inactive	inactive	inactive	inactive	inactive		inactive	inactive	inactive	inactive	Not Active	O=c1c(O)c(-c2ccc(O)cc2)oc2ccccc12	inactive
inactive	inactive	inactive	inactive	inactive	inactive	inactive	inactive		inactive	inactive	inactive	inactive	Not Active	COc1ccc(C2C=Cc3ccccc3O2)cc1 (racemic)	inactive
